Compound activity deposited in PubChem BioAssay by The Scripps Research Institute Molecular Screening Center.
Only some compounds are listed: those with a hit (about 1.1% of all), similar ones and a draw of the others.
LYPLA2 inh: LYPLA2 (human) inhibition in PME1 counter-screen | O95372 | recombinant LYPLA2, FP-Rh probe fluorescence polarization | inhibition, % at 5.9 µM | 320,000 compounds, 0.38% hits;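 active = inhibition above the screen-wide mean plus 3 SD, limit set per campaign, cut at about 26% in these data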;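 note: 0% = LYPLA2 with DMSO and 100% = wells lacking LYPLA2 enzyme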
PREPL inh: inhibitors of human prolyl oligopeptidase-like enzyme PREPL; Q4J6C6; recombinant PREPL, fluorescence polarization activity-based probe; inhibition, % at 5.96 µM; 320,000 compounds, 0.68% hits; AID 2751;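 note: 0% = enzyme with DMSO and 100% = wells lacking enzyme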
procasp3 activ: activators of human procaspase-3 | AID 463141 | recombinant procaspase-3 D3A, Ac-DEVD-pNA absorbance 405 nm | activation, % at 8.5 µM | P42574 | 330,000 compounds, 0.11% hits;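 active = activation above the mean of all tested compounds plus 3 SD, cut at about 21% in these data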;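 note: 0% = DMSO alone and 100% = DMSO wells spiked with extra 5 µM PC-3 D3A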
Target sequence (P42574 whole entry D9A/D28A/D175A): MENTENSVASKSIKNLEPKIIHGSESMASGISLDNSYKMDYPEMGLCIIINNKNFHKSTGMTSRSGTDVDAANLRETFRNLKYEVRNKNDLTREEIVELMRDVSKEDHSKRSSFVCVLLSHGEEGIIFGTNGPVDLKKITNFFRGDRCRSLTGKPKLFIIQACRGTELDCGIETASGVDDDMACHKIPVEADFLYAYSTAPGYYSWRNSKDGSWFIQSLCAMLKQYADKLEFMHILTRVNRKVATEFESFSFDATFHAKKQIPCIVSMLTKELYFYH
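Assay system: Autoprocessing-dead procaspase-3 D3A mutant enzyme; also added: Ac-DEVD-pNA; doses: one concentration, 8.5 µM nominal, 0.8% DMSO; times: 1 h compound preincubation, 2 h substrate hydrolysis at 25 °C; technique: 405 nm absorbance of p-nitroaniline, reads at 0 and 120 min; measure: % activation between DMSO and enzyme-spiked controls; repeats: single replicate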
LYPLA1 counter: blocks human lysophospholipase 1, a PME1 counter-screen; O75608; AID 2174; inhibition, % at 5.9 µM; 320,000 compounds, 0.16% hits; recombinant LYPLA1, FP-Rh probe fluorescence polarization;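 active = inhibition above the mean of all tested compounds plus 3 SD, set per campaign, cut at about 14% in these data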;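 note: inhibitors block serine hydrolase probe labeling of LYPLA1 so polarization falls; 0% = enzyme with DMSO and 100% = wells lacking LYPLA1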
proCasp7 act: activates human procaspase-7, counter-screen for procaspase-3 activators. recombinant procaspase-7, Ac-DEVD-pNA absorbance 405 nm; D23A/D198A/D206A triple mutant, cannot self-cleave; scale: DMSO 0, 5 µM enzyme 100. 330,000 compounds, 0.093% hits. AID 463210. activation, % at 8.5 µM;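 active = percent activation above the screen-wide mean plus 3 SD, cut at about 25% in these data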
Target sequence (P55210 whole entry D23A/D198A/D206A): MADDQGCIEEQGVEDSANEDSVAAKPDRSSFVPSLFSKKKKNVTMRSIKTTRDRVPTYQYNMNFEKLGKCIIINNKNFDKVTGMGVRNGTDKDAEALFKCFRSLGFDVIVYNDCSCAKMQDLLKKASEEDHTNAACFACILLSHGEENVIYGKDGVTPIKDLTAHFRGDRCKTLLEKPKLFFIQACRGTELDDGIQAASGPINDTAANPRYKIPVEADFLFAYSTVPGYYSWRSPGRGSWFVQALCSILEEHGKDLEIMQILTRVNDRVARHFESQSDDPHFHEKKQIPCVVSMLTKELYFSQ
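Detection: p-Nitroaniline absorbance at 405 nm, read at 0 and 120 min; system: Uncleavable procaspase-7 mutant enzyme; evaluation: % activation from two-timepoint absorbance difference, scaled to controls; times: 1 h enzyme–compound preincubation and 2 h substrate reaction, both 25 °C; buffer or medium: Zinc-free HEPES pH 7.4 with 300 mM NaCl, 0.01% Triton X-100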
PREPL inh cf: confirmation of human PREPL enzyme inhibitors; inhibition, % at 5.96 µM; recombinant PREPL, fluorescence polarization activity probe; 2,000 compounds, 67% hits; shares compounds with PREPL inh;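 note: 0% = protein with DMSO and 100% = wells lacking protein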
Starred values were filed as active, the others as inactive; nt = no result given. Cut-off read from the data, not from the text of the source, unless noted: active = inhibition above about 43%; inactive = the rest.

SMILES | LYPLA2 inh | PREPL inh | procasp3 activ | LYPLA1 counter | proCasp7 act | PREPL inh cf
Cc1ccc(NS(=O)(=O)c2cccc(C(=O)N3CCCCCCC3)c2)cc1 | 2 | 4 | -5 | 0 | -3 | nt
COc1ccc(CCN=C(N)NS(=O)(=O)c2cc(F)ccc2F)cc1 | 13 | 15 | -1 | 1 | -2 | nt
O=C(Nc1ccc(N2CCN(C(=O)c3ccccc3)CC2)cc1)c1cc2ccccc2o1 | 0 | 45* | -7 | 0 | 6 | 36
O=C(c1cnc2ccc3ccccc3c2c1)c1cc(F)ccc1O | 0 | -2 | -2 | -6 | 1 | nt
C=CCOc1c(CNc2ccc3[nH]c(=O)[nH]c3c2)cccc1OC | 3 | 14 | -7 | 3 | 4 | nt
Cc1ccc(Cl)cc1NC(=O)COC(=O)CC1CCCCC1 | 3 | -2 | 4 | -1 | 3 | nt
O=C1c2c(O)cc(O)cc2O[C@H](c2ccc(O)cc2)[C@H]1O | 20 | 2 | 8 | 0 | -4 | nt
Cc1ccc(Cn2c(N3CCN(C)CC3)nc3c2c(=O)[nH]c(=O)n3C)cc1 | 0 | 7 | -8 | 1 | 7 | nt
CC1=CCC2COC(c3ccc[n+](Cc4ccccc4)c3)C1C2 (stereo not drawn) | 2 | 49* | -4 | 0 | -7 | 36
Cc1cc(C)cc(NC(=O)CN(C)CC(=O)N(CC(C)C)c2c(N)n(CC(C)C)c(=O)[nH]c2=O)c1 | 3 | 0 | -6 | 3 | 7 | nt
CCN1CCN(C(=O)C(C)Nc2ccc(OC)cc2OC)CC1 (stereo not drawn) | -4 | 50* | -2 | -3 | -36 | 46*
O=C(COC(=O)c1cc(Cl)nc(Cl)c1)NCc1ccc2c(c1)OCO2 | nt | 3 | 6 | nt | 11 | nt
Cc1ccc(C)c(NC(=O)COC(=O)c2cccc3c2C(=O)c2ccccc2C3=O)c1 | -3 | 60* | 7 | -3 | -8 | 47*
NC(=O)C1CC(=O)N(c2ccc(OCc3ccc(Cl)cc3Cl)cc2)C1 (stereo not drawn) | -1 | 47* | 7 | 6 | 4 | 43
CCc1ccc(OCC(=O)N/N=C2\CC(=O)c3ccccc32)cc1 | -1 | 54* | 6 | -5 | 10 | -2
CCN(C(=O)COC(=O)CCCN1C(=O)c2cccc3cccc(c23)C1=O)C1CCS(=O)(=O)C1 (stereo not drawn) | 3 | 6 | 4 | 1 | 7 | nt
Nc1c(C(=O)NCc2ccc3c(c2)OCO3)c2nc3ccccc3nc2n1CCCN1CCOCC1 | 1 | 52* | 1 | -7 | -17 | 54*
COc1ccc(/C=N/Nc2cc(C)nc3ccc(Br)cc23)cc1 | -20 | 56* | -30 | -9 | -23 | 52*
O=C1CC(c2ccco2)CC(O)=C1C=Nc1cc(Cl)cc(Cl)c1 (stereo not drawn) | 6 | 4 | -4 | 1 | 3 | nt
C#CCOCCOCCOCCNc1nc(N2CCN(C(=O)CCCCCCCCCCNC(=O)[C@H](CCCCN)n3cc(CCCC(=O)O)nn3)CC2)nc(N2CCN(C(=O)CCCCCCCCCCNC(=O)[C@H](CCCN=C(N)N)n3cc(C[C@@H](C)CC)nn3)CC2)n1 | -10 | 44* | 2 | -8 | -2 | 35
Cc1nc2ccc([N+](=O)[O-])cc2c(=O)n1Cc1cccc(Br)c1 | -2 | 45* | -1 | -2 | 3 | 34
Oc1ccccc1CNc1cccc2cccnc12 | 12 | 45* | -13 | -1 | -24 | 15
Cn1nccc1C(=O)N1CCOCC1 | 6 | 1 | -1 | 2 | 10 | nt
COc1ccc(-n2c(-c3ccccc3)cc3c2CCCC3=O)cc1 | -1 | 49* | 0 | 0 | -8 | 41
C/C(=N\NC(=O)C1CCCN(S(=O)(=O)c2ccccc2)C1)c1ccncc1 (stereo not drawn) | 4 | 43* | 6 | 2 | -1 | 3
SMILES | LYPLA2 inh | PREPL inh | procasp3 activ | LYPLA1 counter | proCasp7 act | PREPL inh cf
CC(CC(=O)Nc1ccc(Br)cc1F)S(=O)(=O)c1ccc2c(c1)NC(=O)CO2 (stereo not drawn) | 2 | -1 | 3 | -3 | 6 | nt
Cc1c(CN(C)C)c2c(n1C)C(=O)c1ccc(Br)cc1-2 | -1 | 16 | 7 | 2 | -9 | nt
O=C1c2c(O)ccc(O)c2C(=O)c2c(NCCNCCO)ccc(NCCNCCO)c21 | 4 | 101* | -3 | 2 | -3 | 98*
Cc1ccc(CN2CCSc3ccc(C(=O)NCC4CCCO4)cc32)cc1 (stereo not drawn) | 8 | 43* | -1 | -1 | -5 | 40
COCCNC(=O)C(c1ccc(C)cc1)N(C(=O)CCC(=O)Nc1ccccn1)c1ccccc1C (stereo not drawn) | -6 | 11 | -3 | -4 | 1 | nt
CC(=O)Nc1cccc(NC(=O)CCNC(=O)c2ccc(Cl)cc2)c1 | -6 | -4 | 2 | -3 | -9 | nt
O=C(N1CCOCC1)N1CCN(c2ccc(F)cc2)CC1 | 4 | 2 | 0 | 0 | 2 | nt
O=C(c1ccccc1)N1CCN(c2ccc(NCc3ccc4c(c3)OCO4)cc2)CC1 | 20 | 74* | -12 | 4 | -15 | 53*
CC(C)c1nnc(NC(=O)CCC(=O)N2CCN(c3ccc(Cl)cc3)CC2)s1 | 0 | 43* | -10 | -4 | -4 | 43
Cc1cccc(Nc2nc(-c3ccccc3)c(C(=O)Nc3cccnc3)s2)c1 | -12 | 6 | -13 | -5 | 6 | nt
Nc1c(C(=O)NCc2ccco2)c2nc3ccccc3nc2n1CCc1ccc(F)cc1 | -7 | 53* | -2 | -6 | -9 | 42
C#CCOCCOCCOCCNc1nc(N2CCN(C(=O)CCCCCCCCCCNC(=O)Cn3cc(CCCCCN)nn3)CC2)nc(N2CCN(C(=O)CCCCCCCCCCNC(=O)[C@H](CO)n3cc(CCCCCN)nn3)CC2)n1 | 2 | 68* | -1 | 0 | -1 | 60*
Cc1nn(Cc2ccccc2)c(Cl)c1/C=N/NC(=O)CNc1cccc(C(F)(F)F)c1 | 3 | 10 | 4 | -1 | -7 | nt
O=C(O)c1cc(O)c2c(c1)[C@@H]([C@H]1c3cc(C(=O)O)cc(O)c3C(=O)c3c(O[C@@H]4O[C@H](CO)[C@@H](O)[C@H](O)[C@H]4O)cccc31)c1cccc(O[C@@H]3O[C@H](CO)[C@@H](O)[C@H](O)[C@H]3O)c1C2=O | nt | 96* | -4 | nt | -11 | 42
N#CC1=C(Nc2ccccc2)SC=C(c2ccc(F)cc2)N=C1N1CCOCC1 | -1 | 52* | 6 | 2 | 4 | 36
CCOC(=O)c1c(NC(=O)COC(=O)Cc2ccccc2[N+](=O)[O-])sc(C(=O)N(C)C)c1C | 6 | 1 | 6 | 5 | -2 | nt
Cc1[nH]c2ccc(C(=O)NCCN3CCCCCC3)cc2c1C | -5 | 61* | -1 | -1 | -2 | 32
Nc1nc(NCc2ccco2)nc(N2CCCC2)c1[N+](=O)[O-] | 4 | 2 | 10 | -2 | 1 | nt
O=S(=O)(Nc1c(S(=O)(=O)c2ccccc2)c2nc3ccccc3nc2n1C1CCCCC1)c1ccccc1 | 2 | -9 | 12 | -2 | 14 | nt
